Assay results collected from several papers.
Lines come from different studies, so protocols differ.
Organism: Trypanosoma brucei
Observed: parasite growth

The EC90 of `Cc1ccc2nc(-c3ccc(F)c(F)c3)c(CN3CCC(Cc4ccccc4)CC3)n2c1` is reported as 18100 nM (48 h).
`Cc1ccc(C(=O)Nc2ccc(S(=O)(=O)O)c3cc(S(=O)(=O)O)cc(S(=O)(=O)O)c23)cc1NC(=O)c1cccc(NC(=O)Nc2cccc(C(=O)Nc3cc(C(=O)Nc4ccc(S(=O)(=O)O)c5cc(S(=O)(=O)O)cc(S(=O)(=O)O)c45)ccc3C)c2)c1` has an IC50 of 50 nM (resazurin; RHODESIENSE).
`Nc1nc(N)c2nc(CNc3ccc(C(=O)N4CCC(C(=O)O)CC4)cc3)cnc2n1` has an inhibition of 8% (resazurin; 10 µM, 72 h).
`[O-][S+]1CCN(Cc2ccc(-c3ccc4ncnc(Nc5ccc(OCc6ccccc6)c(Cl)c5)c4c3)o2)CC1` has an EC50 of 631 nM.
`CC1CS(=O)(=O)CCN1/N=C/c1ccc([N+](=O)[O-])o1` (stereo not drawn) has an IC50 of 3500 nM.
For `COc1ccc(C(=O)Nc2ccc(NC(=N)N)c(OCc3cc(OC)ccc3OC)c2)cc1`, the IC50 was 800 nM.
`Cc1ccc2nc(-c3ccc(Cl)cc3)cn2c1` gave an EC50 of 10400 nM (48 h).
The IC50 of `CONC(=O)CN1C(=O)CNC2(C1=O)C1CC3CC(C1)CC2C3` (stereo not drawn) is reported as 542000 nM (pH 7.4, blood stage).
For `N=C(N)c1ccc(OCCCCCOc2ccc(C(=N)N)cc2)cc1`, the IC50 was 1.8 nM (resazurin; RHODESIENSE STIB900).
For `ClCCOC(c1ccccc1)c1ccccc1`, the EC50 was 32100 nM.
With `CCOC(=O)C1CCCN1C(=O)c1ccc(NCc2cnc3nc(N)nc(N)c3n2)cc1` (stereo not drawn) the inhibition was 30% (resazurin; 10 µM, 72 h).
With `NNC(=O)CN1C(=O)CNC2(C1=O)C1CC3CC(C1)CC2C3` (stereo not drawn) the IC50 was 118000 nM (pH 7.4, blood stage).
For `C[C@@H](Oc1cc(-n2cnc3ccc(OCC4CCN(C)CC4)cc32)sc1C(N)=O)c1ccccc1Cl`, the EC50 was 15.8 nM.
`CCOC(=O)C1CCN(C(=O)c2ccc(N(C)Cc3cnc4nc(N)nc(N)c4n3)cc2)CC1` gave an inhibition of 47% (resazurin; 10 µM, 72 h).
The EC50 of `NS(=O)(=O)c1ccc(Nc2cc(-c3ccc(O)c(F)c3)n[nH]2)cc1` is reported as 6310 nM.
With `COc1c(Br)cc(Br)cc1CN[C@H]1CCCN(c2nc3nc(Cl)ccc3[nH]2)C1` the EC50 was 40 nM.
With `COc1ccc(-c2oc3ncnc(N)c3c2-c2ccc(NC(=O)Nc3cc(C(F)(F)F)ccc3F)cc2)cc1` the EC50 was 1580 nM.
`O=C(Nc1ccc2c(c1)B(O)OC2)Nc1ccc(F)c(C(F)(F)F)c1` has an IC50 of 520 nM (RHODESIENSE STIB900).
The inhibition of `COC(=O)C1CCN(C(=O)c2ccc(NCc3cnc4nc(N)nc(N)c4n3)cn2)CC1` is reported as 10% (resazurin; 10 µM, 72 h).
The EC50 of `CS(=O)(=O)CCNCc1ccc(-c2ccc3ncnc(Nc4ccc(OCc5cccc(F)c5)c(C(F)(F)F)c4)c3c2)o1` is reported as 2000 nM.
The inhibition of `NC(=O)C1CCN(C(=O)c2ccc(NCc3cnc4nc(N)nc(N)c4n3)cc2)CC1` is reported as 12% (resazurin; 10 µM, 72 h).
`COc1cc2c(cc1Nc1nc(N3CCc4ccccc43)c3cc[nH]c3n1)N(C(=O)CN(C)C)CC2` gave an EC50 of 100 nM.
`ClCCOC1c2ccccc2CCc2ccccc21` gave an EC50 of 27900 nM.
`CCCN1CCC(c2ccc(Nc3nc(Nc4cc(F)ccc4C(N)=O)c4cc[nH]c4n3)c(OC)c2)CC1` has an EC50 of 1580 nM.
For `CN(Cc1cnc2nc(N)nc(N)c2n1)c1ccc(C(=O)N2CCCCC2)cc1`, the inhibition was 48% (resazurin; 10 µM, 72 h).
`COc1cc(Nc2ncc3c(C)nc(-c4cccc(Oc5ccccc5)c4)n3n2)cc(OC)c1OC` gave an EC50 of 794 nM.
`CCCOC(=O)C1CCN(C(=O)c2ccc(N(C)Cc3cnc4nc(N)nc(N)c4n3)cc2)CC1` has an inhibition of 51% (resazurin; 10 µM, 72 h).
With `N=C(N)c1ccc(OCCCCCOc2ccc(C(=N)N)cc2)cc1` the EC50 was 5.4 nM.
The inhibition of `COC(=O)C1CCN(C(=O)c2ccc(SCc3cnc4nc(N)nc(N)c4n3)nc2)CC1` is reported as 16% (resazurin; 10 µM, 72 h).
With `Cc1ccc2nc(-c3ccc(F)c(F)c3)c(CN3CCN(C4CCCCC4)CC3)n2c1` the EC50 was over 20000 nM (48 h).
